Screening data as filed in PubChem.
STAT1 inh: reduces IFN-gamma driven STAT1 reporter signal. inhibition, % at 5.5 µM. 200,000 compounds, 0.35% hits. NIH 3T3 STAT1-luciferase reporter, luminescence. AID 920;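 active = inhibition above a set limit, the mean inhibition across all tested compounds plus 3 SD, cut at about 34% in these data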;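 note: 0% = IFN-gamma with DMSO and 100% = IFN-gamma with 300 µM nifuroxazide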
KCC2 mod: modulators of human KCC2 chloride dependent transport; AID 1456; KCC2 cells, thallium flux FluoZin-2 fluorescence; 190,000 compounds, 2.2% hits; B-score of Tl+ flux slope (higher = more flux/activation; lower = inhibition) at 10 µM; Q9H2X9;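 active = thallium flux slope and its plate-corrected score both differing from the plate sample mean at a set confidence after two filtering rounds, in either direction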;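 note: slope of fluorescence scaled to starting intensity during 10 to 20 s after thallium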
Target sequence (Q9H2X9 whole entry, looked up): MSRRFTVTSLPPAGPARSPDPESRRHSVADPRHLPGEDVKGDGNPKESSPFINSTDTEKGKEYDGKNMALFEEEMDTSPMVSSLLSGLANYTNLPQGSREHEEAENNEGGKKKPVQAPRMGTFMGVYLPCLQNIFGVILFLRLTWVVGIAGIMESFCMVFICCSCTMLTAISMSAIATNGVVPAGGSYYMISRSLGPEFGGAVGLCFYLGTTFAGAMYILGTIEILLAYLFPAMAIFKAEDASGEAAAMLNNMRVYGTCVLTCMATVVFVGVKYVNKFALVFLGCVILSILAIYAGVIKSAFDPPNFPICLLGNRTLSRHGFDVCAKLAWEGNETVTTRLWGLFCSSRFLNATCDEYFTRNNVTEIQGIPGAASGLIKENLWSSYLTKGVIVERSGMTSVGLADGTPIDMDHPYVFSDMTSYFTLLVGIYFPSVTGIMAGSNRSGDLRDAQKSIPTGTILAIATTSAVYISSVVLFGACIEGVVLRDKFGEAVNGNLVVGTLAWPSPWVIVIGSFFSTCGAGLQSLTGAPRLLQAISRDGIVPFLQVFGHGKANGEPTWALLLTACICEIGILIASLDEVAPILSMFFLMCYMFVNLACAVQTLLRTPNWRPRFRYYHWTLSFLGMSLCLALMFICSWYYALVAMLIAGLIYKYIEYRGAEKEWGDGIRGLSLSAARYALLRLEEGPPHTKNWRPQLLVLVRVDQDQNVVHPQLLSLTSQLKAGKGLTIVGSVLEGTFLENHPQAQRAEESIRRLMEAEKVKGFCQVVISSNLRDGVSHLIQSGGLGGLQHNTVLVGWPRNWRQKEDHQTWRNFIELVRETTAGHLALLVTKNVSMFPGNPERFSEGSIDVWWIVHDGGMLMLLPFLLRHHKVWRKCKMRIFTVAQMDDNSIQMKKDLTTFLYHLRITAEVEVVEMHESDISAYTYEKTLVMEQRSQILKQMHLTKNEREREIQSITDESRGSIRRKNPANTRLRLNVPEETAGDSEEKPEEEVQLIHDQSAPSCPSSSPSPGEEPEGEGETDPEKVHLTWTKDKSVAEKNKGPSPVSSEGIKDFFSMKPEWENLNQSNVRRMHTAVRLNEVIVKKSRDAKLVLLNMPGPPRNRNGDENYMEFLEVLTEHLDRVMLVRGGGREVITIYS
STAT3 act: increases IL-6 driven STAT3 reporter signal; 190,000 compounds, 0.91% hits; U3A cells, IL-6 STAT3-luciferase reporter, luminescence; 100% = signal with IL-6 EC80 alone; activation (% of control), % at 5.6 µM;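 active = activation above the screen-wide mean of compound activation plus 3 SD, cut at about 130% in these data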;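 note: 0% = background luminescence of wells with medium and substrate only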
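Material: STAT3-luciferase reporter U3A cells; Probe or stimulus: IL-6 (33 ng/mL); Incubation: compound pre-incubation 1 h before IL-6, then 6 h stimulation at 37 °C; Technique: luminescence from STAT3-driven luciferase reporter; Evaluation: % activation versus median of IL-6-stimulated wells; Controls: IL-6-only high control.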
HSV replic up: increases HSV replication in cells | HSV replication augmentation in cells, fold increase | 220,000 compounds, 0.005% hits | maximum fold increase; in the data active = maximum fold increase above about 1.5; tested in PC3 cells
STAT1 act: STAT1 signaling activation. NIH 3T3 STAT1-luciferase reporter, IFN-gamma, luminescence; 100% = IFN-gamma alone, no compound. activation (% of control), % at 5.5 µM. 200,000 compounds, 2.6% hits. AID 932;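 active = activation above the screen-wide mean activation plus 3 SD, cut at about 130% in these data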;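 note: raw ratio to IFN-gamma control signal so 100% means no change and 0% no light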
STAT3 blocker: reduces IL-6 driven STAT3 reporter signal; U3A cells, IL-6 STAT3-luciferase reporter, luminescence; host cell line lacks STAT1; inhibition, % at 5.5 µM; 190,000 compounds, 0.89% hits;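 active = inhibition above the mean inhibition across all screened compounds plus 3 SD, cut at about 44% in these data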;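 note: 0% = DMSO only wells and 100% = 100 µM nifuroxazide control wells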
STAT1 act conf: STAT1 activation, confirmation assay | activation (% of control), % at 5.7 µM | 1,200 compounds, 97% hits | NIH 3T3 STAT1-luciferase reporter, IFN-gamma potentiation, luminescence; 100% = IFN-gamma EC80 alone, no compound | shares compounds with STAT1 act;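 active = activation above a set limit carried over from the earlier primary STAT1 screen, cut at about 140% in these data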;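 note: simple ratio to median IFN-gamma plus DMSO wells so 0% means no light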
NFkB act STAT1ct: counter-screen for STAT1 activators: NF-kappaB activation | AID 1306 | 1,200 compounds, 43% hits | activation (% of control), % at 5.7 µM | shares compounds with STAT1 act | HEK293T NF-kB luciferase reporter, TNF-alpha stimulated, luminescence; 100% = TNF-alpha with vehicle only;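 active = activation above the mean of solvent-only control wells plus 3 SD, set per campaign, cut at about 130% in these data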;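 note: TNF-alpha given at a submaximal dose yielding about 80% of full reporter signal; values are well signal over median control so 100% means no change and 0% no light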
STAT3 act STAT1c: activates human STAT3, counter-screen to STAT1 activators | activation (% of control), % at 5.7 µM | shares compounds with STAT1 act | 1,200 compounds, 46% hits | U3A cells STAT3-luciferase reporter, IL-6, luminescence; cells lack STAT1; 100 = IL-6 alone, no compound effect | AID 1316;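 active = activation above the solvent-only control well mean plus 3 SD, set per plate batch, cut at about 110% in these data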;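 note: 0% = no luminescence and 100% = median IL-6 plus DMSO wells; higher means more STAT3 reporter activation so hits are non-selective activators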
Active calls of the source: *; i = inactive; . = not tested or not shown. Rows were chosen to be rich in hits. Some 5.5% of all compounds tested hit in one or more screens of this group.

SMILES | STAT1 inh | KCC2 mod | STAT3 act | HSV replic up | STAT1 act | STAT3 blocker | STAT1 act conf | NFkB act STAT1ct | STAT3 act STAT1c
COc1ccc(-c2nc(O)c3cnccn23)cc1 | -6 | -0.098 | 102 | i | 105 | 1 | . | . | .
CCN1C(=S)SC(=O)C1=C1C=C(C)N(CCO)C(C)=C1 | -60 | -1.7 | 105 | i | 158* | -1 | 190* | 128 | 124*
COc1ccc(C(=O)Nc2cc(C(=O)NCCc3ccccc3)ccc2Cl)cc1 | -8 | -1.4 | 108 | i | 107 | -9 | . | . | .
O=C(COC(=O)/C=C/c1ccccc1[N+](=O)[O-])NCC1CCCO1 (centres undefined) | 8 | 1 | 102 | i | 91 | 1 | . | . | .
c1ccc(-c2nc3c(ccc4ccccc43)[nH]2)nc1 | -72 | -1.5 | 131 | i | 173* | -33 | 187* | 120 | 130*
O=C(Cn1cnc2ccccc2c1=O)NCCC(=O)Nc1ccc2c(c1)OCCO2 | -2 | . | 98 | i | 102 | 10 | . | . | .
Cc1nn(C)cc1/C=N/NC(=S)Nc1ccc(Cl)cc1Cl | -15 | 3.6 | 92 | i | 114 | 12 | . | . | .
COc1cc(SC)ccc1C(=O)NCCc1ccccc1 | -68 | -2.1 | 111 | i | 161* | -10 | 169* | 123 | 144*
Clc1cccc(-c2nnc(-c3ccccc3)o2)c1 | -61 | -1.3 | 72 | i | 156* | 36 | 209* | 117 | 107
Cc1occc1C(=O)Nc1ccc2c(c1)CCC2 | -61 | -0.23 | 96 | i | 156* | 4 | 176* | 130 | 109
COc1cc(SC)ccc1C(=O)Nc1ccc2c(c1)OCO2 | -57 | -1.2 | 93 | i | 153* | 9 | 250* | 136* | 106
Cc1cc(NC(=O)CSc2ccc(-c3cccc([N+](=O)[O-])c3)nn2)no1 | 10 | -1.4 | 101 | i | 90 | 7 | . | . | .
Cc1cc(C)cc(Nc2ncc3c(n2)CCCC3=O)c1 | -58 | 0.26 | 75 | i | 154* | 31 | 185* | 106 | 107
CCN(CC)c1ccc(NC(=O)c2cccc(C)c2OC)c(C)c1 | -57 | -0.051 | 97 | i | 152* | 9 | 175* | 137* | 106
CC1=C(C)CC(C(=O)NNC(=O)c2ccccc2)C(C(=O)O)C1 (centres undefined) | -8 | . | 104 | i | 108 | 5 | . | . | .
NS(=O)(=O)c1ccc(CNS(=O)(=O)c2cccc3nonc23)cc1 | . | 0.51 | . | i | . | . | . | . | .
Cc1c(Nc2cc(Cl)c3nonc3c2[N+](=O)[O-])c(=O)n(-c2ccccc2)n1C | -302 | -2.5 | 97 | i | 376* | 6 | 159* | 113 | 103
CC(=O)Oc1ccc(/C=N/NC(=S)Nc2ccccc2)cc1 | -68 | 0.55 | 81 | i | 160* | 21 | 209* | 128 | 94
CC(=O)Nc1nc(C)c(-c2csc(Nc3ccccn3)n2)s1 | -98 | -0.38 | 112 | i | 191* | -7 | 221* | 142* | 120*
CCCCNc1nc(N)nc(-c2cc(Cl)ccc2O)n1 | -89 | -0.1 | 110 | i | 178* | -7 | 230* | 145* | 154*
COc1cccc(N/C=C/C(=O)c2ccc(Cl)cc2)c1 | -91 | -1.2 | 86 | i | 180* | 19 | 239* | 115 | 96
Nc1ccc(Nc2nc(-c3cccs3)cs2)cc1 | -66 | -0.41 | 94 | i | 160* | 9 | 168* | 142* | 102
O=c1c2cc(N3CCOCC3)ccc2[nH]c(=S)n1Cc1cccc(Cl)c1 | 8 | . | 88 | i | 93 | 18 | . | . | .
O=C(Nc1ccc(N2CCCCC2)cc1)c1ccc(F)cc1 | -68 | -0.43 | 69 | i | 162* | 39 | 216* | 130 | 102
O=C(/C=C/c1cccc(F)c1)N1CCc2ccccc21 | -113 | -0.23 | 85 | i | 199* | 18 | 238* | 117 | 99
SMILES | STAT1 inh | KCC2 mod | STAT3 act | HSV replic up | STAT1 act | STAT3 blocker | STAT1 act conf | NFkB act STAT1ct | STAT3 act STAT1c
c1cncc(Nc2nc(-c3cccnc3)cs2)c1 | -10 | 0.25 | 107 | i | 111 | -5 | . | . | .
COC(=O)[C@H](C)NC(=O)Nc1cc(Cl)ccc1C | -8 | . | 99 | i | 108 | 5 | . | . | .
Oc1ccc(-c2csc(-c3cccnc3)n2)c(O)c1 | -16 | -1.6 | 88 | i | 115 | 15 | . | . | .
S=C(NCCSCc1ccc(Cl)cc1Cl)Nc1ccccc1 | 3 | -0.81 | 90 | i | 98 | 22 | . | . | .
CC(C)c1ccc(NC(=O)c2snc3ccc(Cl)cc23)cc1 | -64 | 0.16 | 131 | i | 158* | -31 | 194* | 126 | 139*
N/C(=N\OC(=O)c1ccccc1Cl)c1ccccc1 | 0 | . | 99 | i | 100 | 1 | . | . | .
c1ccc(Nc2ccnc(Nc3ccccc3)n2)cc1 | . | 1.3 | . | i | . | . | . | . | .
COc1ccc(NC(=S)NNC(=O)COc2ccc(Cl)cc2Cl)cc1 | -5 | 3.7 | 103 | i | 105 | -1 | . | . | .
Cc1oc(-c2ccc(-c3ccccc3)cc2)nc1CN1CCN(CC(=O)N(C)C)CC1 | -62 | -1.4 | 129 | i | 155* | -29 | 191* | 130 | 128*
CN(C)S(=O)(=O)c1cccc2nsnc12 | -1 | . | 103 | i | 101 | 0 | . | . | .
Cc1ccc(S(=O)(=O)N2CCN(CC(=O)N/N=C/c3ccco3)CC2)cc1 | 4 | -0.0099 | 94 | i | 97 | 11 | . | . | .
CC(=O)c1c(C)[nH]c(C(=O)CN2C(=O)NC(C)(CCC(C)C)C2=O)c1C (centres undefined) | -2 | 0.19 | 96 | i | 100 | 14 | . | . | .
CCOc1ccc(/C=N/NC(=O)Nc2ccccc2)cc1 | -69 | 0.6 | 102 | i | 161* | 0 | 208* | 140* | 121*
NC(=O)C1=C[C@H](c2csc3ccccc23)C[C@H](OCCCCO)O1 | -8 | 0.39 | . | i | 109 | . | . | . | .
COc1ccc(NC(=O)Nc2nnc(-c3cccs3)s2)cc1 | . | . | . | i | . | . | . | . | .
CN(Cc1cn(-c2ccccc2)nc1-c1cc2ccccc2o1)C(=O)CCC(=O)O | -18 | . | 102 | i | 117 | -1 | . | . | .
